# From ChEMBL document CHEMBL1131454 (J Med Chem, 1998)
# Legend:
# Estrogen receptor = Estrogen receptor (Homo sapiens, UniProt Q92731+P03372); experiment: Antagonistic activity was determined in Human estrogen receptor(hER) of CV-1 cells in cotransfection assay.; format: functional, cell-based
# Progesterone receptor [1] = target: T1, Progesterone receptor (Homo sapiens, UniProt P06401); experiment: Agonistic activity to the human progesterone receptor (hPR)assayed in CV-1 cells in cotransfection assay.; format: functional, cell-based
# T1 sequence (P06401 whole entry): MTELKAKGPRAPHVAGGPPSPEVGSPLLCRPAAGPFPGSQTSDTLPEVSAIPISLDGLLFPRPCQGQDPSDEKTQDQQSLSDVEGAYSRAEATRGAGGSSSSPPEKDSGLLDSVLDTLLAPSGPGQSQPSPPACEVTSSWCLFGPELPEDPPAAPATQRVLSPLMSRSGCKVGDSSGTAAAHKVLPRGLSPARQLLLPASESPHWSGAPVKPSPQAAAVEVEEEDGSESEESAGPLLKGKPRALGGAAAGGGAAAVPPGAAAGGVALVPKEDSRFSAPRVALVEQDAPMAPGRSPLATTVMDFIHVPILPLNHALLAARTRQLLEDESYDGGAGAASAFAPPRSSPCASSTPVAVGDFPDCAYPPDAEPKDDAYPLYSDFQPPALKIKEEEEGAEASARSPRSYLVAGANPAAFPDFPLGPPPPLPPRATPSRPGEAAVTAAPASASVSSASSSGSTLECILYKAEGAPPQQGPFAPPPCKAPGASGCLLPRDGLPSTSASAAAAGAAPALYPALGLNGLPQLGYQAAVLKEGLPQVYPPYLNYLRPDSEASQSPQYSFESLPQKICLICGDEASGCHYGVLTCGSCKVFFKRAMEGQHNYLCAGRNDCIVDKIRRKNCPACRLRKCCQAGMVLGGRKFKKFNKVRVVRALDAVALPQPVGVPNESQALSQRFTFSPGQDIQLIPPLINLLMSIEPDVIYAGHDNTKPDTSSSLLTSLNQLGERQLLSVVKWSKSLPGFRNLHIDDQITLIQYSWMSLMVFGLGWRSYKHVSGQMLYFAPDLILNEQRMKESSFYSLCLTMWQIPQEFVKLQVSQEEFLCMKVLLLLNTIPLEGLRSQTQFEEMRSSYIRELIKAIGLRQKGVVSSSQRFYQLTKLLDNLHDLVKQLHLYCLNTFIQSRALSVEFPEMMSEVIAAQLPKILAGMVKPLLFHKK
# [2] = target: T2, Progesterone receptor (Homo sapiens) (UniProt P06401); experiment: Human progesterone receptor (hPR) antagonist efficacy was determined as a function (%) of maximal inhibition of progesterone at EC50 value.; format: functional
# T2 sequence (whole entry): T1 sequence (P06401 whole entry)
# In short: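 hPR antagonist-mode cotransfection in CV-1 cells transiently transfected by calcium phosphate coprecipitation with hPR plasmid, MTV-LUC reporter, pRS-β-Gal and filler DNA. […] Values come from one, two, or at least three experiments in triplicate.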
# Progesterone receptor [3] = target: T1, Progesterone receptor; experiment: The binding affinity on Human progesterone receptor (hPR-A) using progesterone as radioligand.
# Progesterone receptor [4] = target: T1, Progesterone receptor; experiment: Antagonistic activity was determined in Human progesterone receptor(hPR) of CV-1 cells in cotransfection assay.; format: functional, cell-based
# Androgen receptor = target: T3, Androgen receptor (Homo sapiens, UniProt P10275)
# T3 sequence (P10275 whole entry): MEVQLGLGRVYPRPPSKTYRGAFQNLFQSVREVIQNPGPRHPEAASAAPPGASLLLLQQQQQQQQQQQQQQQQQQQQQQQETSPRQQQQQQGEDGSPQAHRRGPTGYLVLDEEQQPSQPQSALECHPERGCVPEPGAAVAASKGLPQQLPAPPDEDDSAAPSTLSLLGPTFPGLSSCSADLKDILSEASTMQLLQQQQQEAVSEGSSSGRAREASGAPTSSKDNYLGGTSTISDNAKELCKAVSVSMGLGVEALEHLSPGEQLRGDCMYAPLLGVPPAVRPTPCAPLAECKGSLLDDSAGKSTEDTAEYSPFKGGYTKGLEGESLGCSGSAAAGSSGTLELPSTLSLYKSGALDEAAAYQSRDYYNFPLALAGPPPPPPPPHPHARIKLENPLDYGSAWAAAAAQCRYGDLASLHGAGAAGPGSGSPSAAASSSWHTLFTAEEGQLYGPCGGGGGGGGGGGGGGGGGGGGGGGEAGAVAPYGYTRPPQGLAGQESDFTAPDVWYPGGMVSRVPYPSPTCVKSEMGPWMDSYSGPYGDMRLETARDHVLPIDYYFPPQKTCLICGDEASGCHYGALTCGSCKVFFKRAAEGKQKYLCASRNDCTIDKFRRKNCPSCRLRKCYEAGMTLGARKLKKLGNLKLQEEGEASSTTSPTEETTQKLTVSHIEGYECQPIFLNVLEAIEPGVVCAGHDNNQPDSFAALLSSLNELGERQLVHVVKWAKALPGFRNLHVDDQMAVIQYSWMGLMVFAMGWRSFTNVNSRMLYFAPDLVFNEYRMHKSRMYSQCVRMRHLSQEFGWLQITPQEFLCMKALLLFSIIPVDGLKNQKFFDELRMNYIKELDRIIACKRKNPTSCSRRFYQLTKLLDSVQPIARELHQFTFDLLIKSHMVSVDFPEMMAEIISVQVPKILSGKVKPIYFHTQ
# Glucocorticoid receptor [5] = target: T4, Glucocorticoid receptor (Homo sapiens, UniProt P04150)
# T4 sequence (P04150 whole entry): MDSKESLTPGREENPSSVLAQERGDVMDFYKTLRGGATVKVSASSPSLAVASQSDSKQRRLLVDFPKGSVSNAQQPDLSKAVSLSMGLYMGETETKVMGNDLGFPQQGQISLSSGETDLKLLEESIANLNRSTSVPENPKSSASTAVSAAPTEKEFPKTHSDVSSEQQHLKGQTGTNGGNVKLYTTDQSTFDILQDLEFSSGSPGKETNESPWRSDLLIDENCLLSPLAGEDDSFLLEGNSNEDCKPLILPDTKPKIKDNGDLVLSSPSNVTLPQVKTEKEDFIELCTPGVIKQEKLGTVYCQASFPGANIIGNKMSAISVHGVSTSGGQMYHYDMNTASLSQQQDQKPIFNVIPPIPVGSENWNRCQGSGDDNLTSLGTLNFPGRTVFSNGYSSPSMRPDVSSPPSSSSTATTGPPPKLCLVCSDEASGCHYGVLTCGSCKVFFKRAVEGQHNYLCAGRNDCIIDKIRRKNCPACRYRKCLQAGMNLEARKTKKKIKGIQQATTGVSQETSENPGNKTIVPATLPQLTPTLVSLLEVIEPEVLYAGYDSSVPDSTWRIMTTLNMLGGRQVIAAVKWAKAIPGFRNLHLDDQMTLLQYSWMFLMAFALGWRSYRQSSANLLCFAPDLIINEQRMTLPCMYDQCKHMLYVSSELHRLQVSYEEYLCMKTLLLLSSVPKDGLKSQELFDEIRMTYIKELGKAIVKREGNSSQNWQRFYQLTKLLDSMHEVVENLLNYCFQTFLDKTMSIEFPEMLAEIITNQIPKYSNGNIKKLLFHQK
# Glucocorticoid receptor [6] = target: T4, Glucocorticoid receptor; remark: listed apart in the source
IC50 (Estrogen receptor) [nM],EC50 (Progesterone receptor [1]) [nM],Efficacy [2] [%],Ki (Progesterone receptor [3]) [nM],IC50 (Progesterone receptor [4]) [nM],IC50 (Androgen receptor) [nM],IC50 (Glucocorticoid receptor [5]) [nM],Ki (Glucocorticoid receptor [6]) [nM],SMILES
2632,18,42,3.4,720,946,80,59,CC1=CC(C)(C)Nc2ccc3c(c21)C(c1ccc(Cl)c(Cl)c1)Oc1ccccc1-3 (stereo unspecified)
1037,17,31,0.87,1100,1240,166,42,CC1=CC(C)(C)Nc2ccc3c(c21)C(c1cc(C)cc(Br)c1)Oc1ccccc1-3 (stereo unspecified)
> 10000,50,< 20,1.7,> 10000,1090,225,100,CC1=CC(C)(C)Nc2ccc3c(c21)C(c1cc(Cl)cc(Cl)c1)Oc1ccccc1-3 (stereo unspecified)
2395,37,38,2.3,250,1240,294,80,CC1=CC(C)(C)Nc2ccc3c(c21)C(c1ccc(C)cc1)Oc1ccccc1-3 (stereo unspecified)
1220,14,< 20,1.2,> 10000,1430,275,147,CC1=CC(C)(C)Nc2ccc3c(c21)C(c1ccc(Cl)c(C)c1)Oc1ccccc1-3 (stereo unspecified)
1095,8,41,1.1,1140,401,266,34,CC1=CC(C)(C)Nc2ccc3c(c21)C(c1cccc(Br)c1)Oc1ccccc1-3 (stereo unspecified)
1449,17,< 20,0.41,> 10000,2200,171,39,CC1=CC(C)(C)Nc2ccc3c(c21)C(c1ccc(Cl)c(F)c1)Oc1ccccc1-3 (stereo unspecified)
1449,16,< 20,1.8,> 10000,1220,185,60,CC1=CC(C)(C)Nc2ccc3c(c21)C(c1ccc(C)c(F)c1)Oc1ccccc1-3 (stereo unspecified)
1537,13,< 20,2.6,> 10000,315,505,44,CC1=CC(C)(C)Nc2ccc3c(c21)C(c1cccc(C(F)(F)F)c1)Oc1ccccc1-3 (stereo unspecified)
> 10000,14,42,0.55,3140,481,115,67,CC1=CC(C)(C)Nc2ccc3c(c21)C(c1ccc(Br)cc1)Oc1ccccc1-3 (stereo unspecified)

SMILES,IC50 (Estrogen receptor) [nM],EC50 (Progesterone receptor [1]) [nM],Efficacy [2] [%],Ki (Progesterone receptor [3]) [nM],IC50 (Progesterone receptor [4]) [nM],IC50 (Androgen receptor) [nM],IC50 (Glucocorticoid receptor [5]) [nM],Ki (Glucocorticoid receptor [6]) [nM]
CC1=CC(C)(C)Nc2ccc3c(c21)C(c1cccc(Cl)c1)Oc1ccccc1-3 (stereo unspecified),1480,18,37,0.43,930,253,136,58
CC1=CC(C)(C)Nc2ccc3c(c21)C(c1ccc(Cl)cc1)Oc1ccccc1-3 (stereo unspecified),1803,14,31,0.7,600,1550,339,152
